Experiment: Toxicity liver stage against HepG2, at 10uM
Assay type: cell-based
Parameters: test concentration 10 uM, cell line HepG2-A16-CD81EGFP
Conditions: human, HepG2-A16-CD81EGFP cells; read-out: INHIBITION
Procedure, shortened: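 Uninfected HepG2-A16-CD81EGFP cells, 3 × 10^3 per well, 1536-well, plated on prespotted compound at 10 μM final, parasite-free screening media added to match infected plates; puromycin 10 μM positive, DMSO 0.5% negative; run in parallel with 48 h PbLuc assay at 37 °C, 5% CO2; viability by CellTiter-Glo luminescence, normalized to controls.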

Row | Compound | cytotoxicity at 10 µM [%]
1 | CC(C)CN1CCc2[nH]cnc2C12CCN(C(=O)c1cncn1C)CC2 | -8.1
2 | Cc1cc(C(O)CCNC(=O)c2ccc(Cl)s2)c(C)o1 (stereo unspecified) | -1.22
3 | O=C(Nc1ccccc1OC1CCOC1)c1[nH]nc2c1CCCC2 (stereo unspecified) | 0.271
4 | CCOc1ccc(NC2CCN(CC(F)(F)F)C2=O)cc1C (stereo unspecified) | 1.41
5 | Cc1cc(NC(=O)Cn2ccc(=O)c3ccccc32)[nH]n1 | -146
6 | CC(C)[C@@H]1CN(S(=O)(=O)Cc2ccccc2)C[C@H]1C(=O)O | -1.05
7 | Cc1cccc(Cl)c1NC(=O)Cn1cc(C(=O)O)ccc1=O | -1.35
8 | CCOc1ccc(S(=O)(=O)NCCc2ccc(N(C)C)cc2)cc1F | -3.56
9 | COCC(=O)NCc1cccc(Br)c1 | -4.2
10 | CC(=O)N1CCCCCC1C1CCN(Cc2nc(C3CC3)no2)CC1 (stereo unspecified) | -56.4
11 | Cc1ccc(Oc2ncccc2C(=O)N(C)CCCN(C)C)c(C)c1 | -1.16
12 | Cc1nn2c(N3CCC(C#N)CC3)cc(-c3ccccc3)nc2c1C | -8.6
13 | O=C(C1CCOCC1)N1CCO[C@H]2[C@@H](OCc3ccncc3)CC[C@@H]21 | 5.54
14 | CNc1cc(CNC(=O)c2ccccc2)nc(-c2ccncc2)n1 | 0.462
15 | Cc1nc(CN2CC[C@H]3C[C@H](c4ccncn4)O[C@@H]3C2)cs1 | -144
16 | CN(C)C(=O)N1CCN(C(=O)c2ccc(Cl)cc2)CC2(CNC(=O)C2)C1 (stereo unspecified) | 10.5
17 | CCN(C)c1ncnc2c1CCN(C(=O)c1cccn1C)CC2 | -67.8
18 | Cc1cc(NC(=O)Cn2ncc(SCC(N)=O)c(Cl)c2=O)ccc1Br | 15.3
19 | Cc1cc(C)n(CC2CCCCN2CC(=O)N(C)Cc2ccco2)n1 (stereo unspecified) | -9.75
20 | COCCN(Cc1ccncc1)C(=O)C1COc2ccccc2C1 (stereo unspecified) | 6.77
21 | COc1c(C)cnc(CN2CCOC(Cn3cncn3)C2)c1C (stereo unspecified) | -3.36

Row | Compound | cytotoxicity at 10 µM [%]
22 | CN1CCC(c2cccc(CCC(=O)NCC(N)=O)n2)CC1 | -20.1
23 | O=C(CCc1nc(-c2cccnc2)no1)NCC1CCN(C2CC2)C1 (stereo unspecified) | 0.113
24 | CN1CCC(CNC(=O)Cc2ccc(N(C)C)cc2)CC1 | 6.8
25 | NC(=O)N1CC[C@@H]2O[C@H](COCC(=O)N3CCCC3)CC[C@@H]21 | -1.49
26 | Cc1cc(C(=O)N(C)Cc2ccn[nH]2)c(NC(=O)C(C)(C)C)s1 | 2.72
27 | COCCCNC(=O)CN(C)C1CCCN(c2cccnn2)C1 (stereo unspecified) | -2.51
28 | Cc1ccc(C(=O)NC2CCN(Cc3nc(CC(C)C)no3)CC2)s1 | 7.61
29 | CCC(=O)N1CCC(Cc2nccnc2Nc2ccccn2)CC1 | 5.82
30 | O=C(NCC(O)COc1ccc(C(F)(F)F)cc1)Nc1nncs1 (stereo unspecified) | -14.2
31 | CS(=O)(=O)N1CCN(Cc2csc(-c3ncccn3)n2)CC1 | -4.71
32 | c1ccc2c(c1)CC(n1ccnc1-c1cc3n(n1)CCCNC3)CO2 (stereo unspecified) | -8.26
33 | O=C(c1ccc2c(c1)COC2)N1CCCC(n2cncn2)C1 (stereo unspecified) | -20.6
34 | COCCn1ccc(=O)c(OCC(=O)Nc2ccc(OC)cc2)c1C | 0.955
35 | CC(NCc1ccnc(OC2CCC2)c1)c1cnn(C)c1 (stereo unspecified) | 5.64
36 | CC(=O)N1CCC2(CC1)CC(N1CCOCC1)c1ccc(C)cc12 (stereo unspecified) | -137
37 | CN1C(=O)CCC12CCCN(C(=O)c1ccncc1F)C2 (stereo unspecified) | 11
38 | O=C(c1cnc(C2CC2)nc1)N1CCCC(c2nccs2)C1 (stereo unspecified) | 4.53
39 | CC[C@@]1(O)CCN(CCCOc2ccc(C(N)=O)cc2)C[C@H]1O | -5.03
40 | c1cc(CN2CCc3nc(N4CCOCC4)nc(NC4CC4)c3C2)co1 | 12
41 | CN(C)C(=O)c1nnn(-c2ccc(Br)cc2)n1 | 7.5
42 | COC(=O)NC1(C(=O)NCc2ccc(-c3ccn[nH]3)cc2)CCCC1 | -7.65

Row | Compound | cytotoxicity at 10 µM [%]
43 | CCOCC(=O)N1CCOCC2(CCN(c3ncccn3)C2)C1 (stereo unspecified) | -2.22
44 | CN(Cc1ncc[nH]1)C(=O)C(C)(C)NC(=O)c1cccs1 | 11.6
45 | COCCN1CCCc2sc(C(=O)NCC3CCCO3)nc21 (stereo unspecified) | 5.96
46 | CN1CCOC(CNCc2nc(-c3ccco3)no2)C1 (stereo unspecified) | 3.54
47 | CN(Cc1ccccc1)c1cnn(CC2CCCCO2)c(=O)c1 (stereo unspecified) | 0.992
48 | Cc1cnc(CN2CCCC(c3cc(C(N)=O)[nH]n3)C2)o1 (stereo unspecified) | -9.14
49 | CCC(=O)Nc1ccc(C(C)NC(=O)COCCOC)cc1 (stereo unspecified) | -7.71
50 | Cc1cnc(N2C[C@@H]3[C@@H](C(=O)NCC(C)C)CCS(=O)(=O)[C@@H]3C2)nc1 | -155
51 | O=C(CO[C@@H]1CC[C@H]2[C@H]1OCCN2c1ncccn1)N1CCCC1 | -7.58
52 | Cn1c(CCC(=O)N2CCC3(CCCO3)CC2)nc2cccnc21 | 0.592
53 | CCc1nc2n(n1)CC(NCc1noc(-c3ccc(C)cc3)n1)CC2 (stereo unspecified) | -4.26
54 | COCc1noc(-c2nn(-c3ccccc3F)c3c2CCC3)n1 | -2.68
55 | CCc1ccc(NC(=O)c2cnc(N3CCCC3)nc2C)cc1 | 0.709
56 | COc1cc(CNC2CCCN(c3ncccn3)C2)cc2c1OCO2 (stereo unspecified) | 6.26
57 | CC(C)N(Cc1nccn1C)C(=O)c1cc(Cl)c[nH]c1=O | -0.723
58 | CC(=O)Nc1sccc1C(=O)C(C)(C)C | -44.7
59 | CC(C)n1ncc2cc(NC(=O)N3CCSCC3)cnc21 | -5.07
60 | COCCN1CCN(CC(=O)N(C)Cc2ccsc2)CC1C (stereo unspecified) | -127
61 | O=C1NC2(CCc3ccccc31)CCN(C(=O)c1ccncc1)C2 (stereo unspecified) | 0.84
62 | Cc1cncc(C(=O)N2CCCC3(CCCN3S(C)(=O)=O)C2)c1 (stereo unspecified) | -152
63 | Cc1ccc(N2CCC3(CCN(C(=O)c4ccnnc4)CC3)CC2)nn1 | 3.94

Row | Compound | cytotoxicity at 10 µM [%]
64 | Cn1c2c(ccc1=O)CC(NS(C)(=O)=O)CC2 (stereo unspecified) | 3.99
65 | CC(C)c1cncnc1-c1cc(F)cc2c1OC(CN)C2 (stereo unspecified) | -4.02
66 | COc1nn(C)c2c1CCCN(C(=O)c1cccc3cccnc13)C2 | -104
67 | CNc1nccnc1C1CCN(C(C)C)CC1 | -25.2
68 | CC1CN(CC(=O)Nc2nncs2)CCN1c1nccs1 (stereo unspecified) | -15.7
69 | COC(=O)c1cnn(-c2cc(Oc3cccc(C)c3)ncn2)c1N | 34.1
70 | CCCn1ccc(C(=O)N2CCOC(c3nc(-c4cccs4)no3)C2)n1 (stereo unspecified) | 8.54
71 | Cc1nc(C)n(CCNC2CCN(c3ncnc4c(C)csc34)CC2)n1 | 4.35
72 | C=C(C)CNc1ccc(C(=O)N(CC)Cc2nccn2C)cn1 | -9.36
73 | CN(Cc1ccccc1-n1cccn1)c1nc(N)nc2c1CCNCC2 | -12.2
74 | O=C(c1ncccn1)N1CCC[C@]2(C[C@H](OCC3CC3)CO2)C1 | -86
75 | COCC(=O)NC1CC2(CCN(CCF)CC2)Oc2ccccc21 (stereo unspecified) | -0.864
76 | Cc1oc(CNC(=O)Cc2cccc(OC(F)F)c2)cc1C(=O)O | 7.04
77 | CC(C)N1CCOCC2(CN(Cc3ccccn3)CCO2)C1 (stereo unspecified) | 6.46
78 | CN(c1ncnc2c1cnn2C)C1CCCN(c2cccnn2)C1 (stereo unspecified) | 3.93
79 | COc1c(C2CCCN2c2ncnc3c2cnn3C)c(C)nn1C (stereo unspecified) | 1.95
80 | c1cc(-c2ccn(CCN3CCCC3)n2)cc(-c2nccs2)c1 | -8.96
81 | CC(C)CN1C[C@@H]2CN(C(=O)c3cccn3C)C[C@@H]2C1=O | -111

— ChEMBL document CHEMBL4513216, “Probing the Open Global Health Chemical Diversity Library for Multistage-Active Starting Points for Next-Generation Antimalarials” (ACS Infect Dis, 2020)
